CYP2C9 act: CYP2C9 (human) activation; P11712; activation factor at 5 µM; recombinant CYP2C9, luciferin-H conversion, luminescence; hits give high values; factor 1 = untreated enzyme, 0 = blocked; actives 1.4% (n = 96,000);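 active means activation factor of 2 or more for CYP2C9 at a 5 µM dose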
Target sequence (P11712 whole entry, looked up): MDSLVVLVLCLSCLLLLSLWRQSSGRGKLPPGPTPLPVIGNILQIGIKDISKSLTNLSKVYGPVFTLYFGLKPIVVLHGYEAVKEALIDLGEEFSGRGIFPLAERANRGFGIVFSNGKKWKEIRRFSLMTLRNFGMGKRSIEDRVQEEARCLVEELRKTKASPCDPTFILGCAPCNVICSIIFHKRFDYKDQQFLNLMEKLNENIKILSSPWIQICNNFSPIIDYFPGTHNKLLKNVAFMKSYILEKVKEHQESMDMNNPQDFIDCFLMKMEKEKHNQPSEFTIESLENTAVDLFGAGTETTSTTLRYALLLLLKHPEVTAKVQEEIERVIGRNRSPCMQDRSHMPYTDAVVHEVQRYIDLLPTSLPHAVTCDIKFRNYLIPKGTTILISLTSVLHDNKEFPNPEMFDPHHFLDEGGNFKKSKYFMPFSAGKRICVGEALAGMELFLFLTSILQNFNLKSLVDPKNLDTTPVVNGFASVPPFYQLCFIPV
CYP2C19 inh: blocks human cytochrome P450 2C19; CYP2C19 Supersomes, luciferin-H EGE luminescence, 30 min; actives 21% (n = 96,000); P33261; inhibition, % at 5 µM;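 active means CYP2C19 inhibition above a set limit at 5 µM in the primary screen, cut at about 50% in these data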
E coli WT exp: E. coli BW25113 growth inhibition, expanded screen; OD600 absorbance; growth inhibition, % at 100 µM; actives 0.15% (n = 98,000); AID 710;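 active means growth inhibition above about 50% at one test dose, limit read from the data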;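 further: growth measured after 20 h incubation at 37 °C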
CYP2C19 activ: activators of human cytochrome P450 2C19; 96,000 tested, under 10 active; recombinant CYP2C19, luciferin-H EGE luminescence; hits give high values; 0 = fully inhibited enzyme, 1 = untreated enzyme; P33261; activation factor at 5 µM;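 active means activation factor of at least 2 at 5 µM in the primary screen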
tolC growth inh: growth inhibitors of E. coli BW25113 tolC mutant; OD615; actives 2.2% (n = 65,000); growth inhibition, % at 10 µM (by protocol); AID 573;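 active means growth inhibition at or above a cutoff equal to the mean over every tested compound plus 3 SD, cut at about 60% in these data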;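 further: growth measured after 20 h incubation at 37 °C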
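Test system: tolC-deleted E. coli BW25113 | Medium: LB with kanamycin 50 µg/mL | Compound dosing: Single concentration, 10 µM final per compound | Schedule: 37 °C, 20 h exposure | Measured by: OD at 615 nm | Evaluation: Percent growth inhibition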
CYP2C9 inh: inhibitors of human CYP2C9 | CYP2C9 Supersomes, luciferin-H conversion, luminescence | actives 20% (n = 96,000) | P11712 | inhibition, % at 5 µM;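 active means blocking of liver enzyme CYP2C9 beyond about 50% at 5 µM, limit read from the data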
Each line names hits and unclear results; the compound was inactive in the other large screens. Most compounds without a hit are left out; they make up all but 29% or so of the library.

Cc1cccn2c(=O)c3cc(C(N)=S)c(=N)n(CCCOC(C)C)c3nc12	CYP2C19 inh 86.2
O=C(Nc1nc(=O)c2ccccc2s1)c1ccc(Cl)cc1	CYP2C19 inh 62 (no result: tolC growth inh)
COc1ccc(-c2n[nH]c(C(F)(F)F)c2-c2cc3ccccc3o2)c(O)c1	tolC growth inh 100, CYP2C9 inh 90
COc1ccc2cc(C#N)c(N3CCN(Cc4nnnn4CCC(C)C)CC3)nc2c1	CYP2C19 inh 59, CYP2C9 inh 57
CCOC(=O)c1nnn(CC(=O)Nc2cccc(Cl)c2C)c1C(=O)OCC	CYP2C19 inh 94, CYP2C9 inh 67
Cc1ccc(N(C(=O)c2ccncc2)C2C=CS(=O)(=O)C2)cc1 (stereo not given)	none
NC(=O)c1ccccc1NC(=O)/C=C/C(=O)O	none (no result: tolC growth inh)
N=c1oc2ccc3ccccc3c2cc1-c1nnc2n1CCCCC2	CYP2C9 act 2.1
O=C(CN(C(=O)CCC(=O)Nc1nccs1)c1ccc(F)cc1)NCc1ccco1	CYP2C19 inh 65
O=C(O)COc1c(F)c(F)c(C(F)(F)F)c(F)c1F	none
c1coc(CNc2nc(-c3ccncc3)cs2)c1	none (no result: CYP2C9 act, CYP2C19 inh, CYP2C19 activ, CYP2C9 inh)
Cc1ccc(N(CC(=O)NCCc2ccccc2)S(=O)(=O)c2c(C)noc2C)cc1	CYP2C19 inh 84 (no result: tolC growth inh)
Cc1cccc(-c2noc(CN(C)S(=O)(=O)c3cc(Cl)ccc3Cl)n2)c1	none
Nc1cc(Cl)ccc1N1CCOCC1	none
COc1ccc(C(=O)Nc2cc(C(F)(F)F)ccc2Cl)cc1OC	CYP2C9 act 2.5 (no result: tolC growth inh)
OC(COc1ccccc1Cl)CN1CCN(CC(O)COc2ccccc2Cl)CC1 (stereo not given)	none
COC(=O)[C@H](CCSC)NC(=O)Nc1ccc(C)cc1	CYP2C19 inh 60
CCOc1ccccc1NC(=O)C1CCN(c2ccc(S(=O)(=O)N3CCCC3)cc2)CC1	CYP2C9 inh 54.4
COc1cc2c(c(OC)c1)C(c1cccc(OC)c1OC)CC(=O)N2 (stereo not given)	none (no result: CYP2C9 act, CYP2C19 inh, CYP2C19 activ, CYP2C9 inh)
Cc1cccn2cc(CCNS(=O)(=O)c3ccc4c(c3)OCCO4)nc12	none
NC(=O)CNC1CC(=O)N(CCc2ccccc2)C1=O (stereo not given)	none
O=C(N1CCCCC1)N1CCN(C(c2ccccc2)c2ccccc2)CC1	CYP2C19 inh 57, CYP2C9 inh 81 (no result: tolC growth inh)
O=C(COC(=O)c1ccc(NS(=O)(=O)c2ccc3c(c2)OCCO3)cc1)NCC1CCCO1 (stereo not given)	CYP2C9 inh 83
O=C(CN(Cc1ccccc1)C(=O)CCC(=O)Nc1nccs1)NCc1ccco1	CYP2C19 inh 61
Cc1cc(C)n2nc(C(=O)OCCOc3cccc(Br)c3)nc2n1	none
COCCn1nnnc1C(c1cc2ccc(C)cc2[nH]c1=O)N(Cc1ccco1)Cc1cccs1 (stereo not given)	CYP2C9 inh 69.7
O=C(CN1CCCCCC1)Nc1ccccc1F	CYP2C19 inh 63 (no result: tolC growth inh)
CCn1c(=O)c(=O)[nH]c2cc(C(=O)NC3CCCc4ccccc43)ccc21 (stereo not given)	none
CCCn1c(SCC(=O)Nc2cccc(C(=O)OC)c2)nnc1-c1cccnc1	CYP2C9 inh 50.7
Cn1c(CO)cnc1SCc1c(Cl)cccc1Cl	CYP2C19 inh 82 (no result: tolC growth inh)
CCn1c(COc2ccc(C)cc2)nnc1SCc1nc2ccccc2[nH]1	none (no result: tolC growth inh)
CCCC1C(c2ccco2)NC(c2ccco2)CC1(C)O (stereo not given)	none
CCN(CC)CCNC(=O)c1sc2nc(-c3ccccc3)cn2c1C	none (no result: CYP2C9 act, CYP2C19 inh, E coli WT exp, CYP2C19 activ, CYP2C9 inh)
COc1ccc(-c2[nH]c(-c3ccc(C)cc3)nc2SCC(=O)NCc2ccco2)cc1OC	CYP2C19 inh 63.9 (no result: tolC growth inh)
COC(=O)C1C(=O)C=C(N2CCOCC2)CC1(C)C (stereo not given)	none
COc1ccc(NC(=O)C(C)Sc2ccccc2)cc1 (stereo not given)	CYP2C19 inh 51, CYP2C9 inh 64 (no result: tolC growth inh)
O=C(COc1ccccc1Br)N1CCN(c2ccccc2)CC1	CYP2C19 inh 95 (no result: tolC growth inh)
Cc1cc2c(cc(C(=O)NCc3cccnc3)n2Cc2ccc(Cl)cc2)o1	CYP2C19 inh 91, CYP2C9 inh 91
CC1CN(CC(=O)Nc2cccc(C(=O)Nc3cccc(C(F)(F)F)c3)c2)CC(C)O1 (stereo not given)	CYP2C19 inh 54, CYP2C9 inh 77 (no result: tolC growth inh)
Oc1ccc(C=Nc2ccc(N3CCOCC3)cc2)c(O)c1	none
CCN(CC)CCNc1nc(-c2ccco2)c2c(c1C#N)CC(C)(C)OC2	none
O=C(C1CC1)N1CCc2cc(S(=O)(=O)NC3CCN(Cc4ccccc4)CC3)ccc21	none
O=C(Nc1nnc(CCS(=O)(=O)c2ccc(Br)cc2)s1)c1ccc([N+](=O)[O-])cc1	none (no result: tolC growth inh)
CC(C)NC(=O)COC(=O)c1ccc(NS(=O)(=O)c2ccc3c(c2)OCCO3)cc1	CYP2C19 inh 76, CYP2C9 inh 97 (no result: tolC growth inh)
O=C(NCCOc1ccccc1)c1cc2ccccc2o1	none
CN1[C@@H]2CC(OC(=O)[C@H](CO)c3ccccc3)C[C@H]1[C@@H]1O[C@@H]12 (stereo not given in full)	none (no result: CYP2C9 act, CYP2C19 inh, E coli WT exp, CYP2C19 activ, CYP2C9 inh)
CCCCCCOc1ccc(OCC(O)CN2C(=O)NC(C)(C)C2=O)cc1 (stereo not given)	none
CC1=C(SCCC#N)S/C(=C2\SC(C)=C(SCCC#N)S2)S1	none
COc1ccccc1C1CC(=O)NC(SCC(=O)Nc2ccccc2)=C1C#N (stereo not given)	CYP2C19 inh 76
CC(=O)c1cccc(NC(=O)NCc2ccco2)c1	none
Cc1csc(NC(=O)CSc2nnc(-c3ccoc3C)n2Cc2ccco2)n1	CYP2C19 inh 85, CYP2C9 inh 88
O=C(CSc1ncccc1-c1nc2ccccc2[nH]1)NCc1ccco1	CYP2C9 inh 55.4
CC1CCN(S(=O)(=O)c2ccc(NC(=O)CN3CCCC(C)C3)cc2)CC1 (stereo not given)	none (no result: tolC growth inh)
CCOC(=O)CC1(CC(=O)OCC)NC(=O)c2c(C)sc(C(=O)OCC)c2N1	CYP2C19 inh 96
CCOC(=O)c1c(NC(=O)Cn2nnc3ccccc32)sc2c1CCC(C)C2 (stereo not given)	CYP2C19 inh 61, CYP2C9 inh 88
COC(=O)CNC(c1ccccc1)c1cc(Br)ccc1NC(=O)OCc1ccccc1 (stereo not given)	CYP2C9 inh 74 (no result: tolC growth inh)
Clc1ccc(Oc2nc(N3CCOCC3)nc(N3CCOCC3)n2)cc1	none (no result: tolC growth inh)
Clc1ccc2c(c1)CNc1c(ncnc1N1CCOCC1)O2	CYP2C19 inh 99.4, CYP2C9 inh 55.7
CCn1c(SCC(=O)NCc2ccccc2)nnc1-c1ccccc1O	CYP2C19 inh 57.4, CYP2C9 inh 51.6
O=C1CCCN1Cc1ncnn1-c1ccccc1	none (no result: CYP2C9 act, CYP2C19 inh, CYP2C19 activ, tolC growth inh, CYP2C9 inh)
Cc1ccc(Cn2c(NS(=O)(=O)c3ccccc3)nc3ccccc32)cc1	CYP2C9 inh 64 (no result: tolC growth inh)
COc1ccc(N2CCN(C(=O)CSc3nnc(COc4cccc5cccnc45)o3)CC2)cc1	none
Cn1c(=O)c2c(nc(SCC(=O)O)n2Cc2cc3c(cc2Cl)OCO3)n(C)c1=O	none (no result: tolC growth inh)
CCCCNC(=O)CN(C1CCCCC1)S(C)(=O)=O	CYP2C9 inh 74
COc1ccccc1CNC(=O)CCNS(=O)(=O)c1cccc2nsnc12	CYP2C9 act 2.3, CYP2C19 inh 79.9 (no result: tolC growth inh)
CCc1ccc(NC(=O)CSc2nnc(Cc3cccn3C)n2-c2ccc(F)cc2)cc1	tolC growth inh 66, CYP2C9 inh 76
COc1ccc(-c2nc(C#N)c(N3CCCCCC3)o2)cc1	CYP2C9 inh 50
O=C(Cn1c(-c2cscn2)nc2ccccc21)Nc1ccccc1F	none (no result: tolC growth inh)
CCOc1ccc(-c2onc(C(F)(F)F)c2-c2cscn2)c(O)c1	none (no result: tolC growth inh)
